Measurements taken from ChEMBL document CHEMBL1128448, “Synthesis and antifungal activity of new azole derivatives containing an N-acylmorpholine ring” (1995).
Converted amounts (≈) assume the structure as drawn.

Assays:
Mus sp. [1] = assay: In vivo evaluation of % survival rate after peroral administration on 5th day at dose 2.5 mg/kg; type: functional; conditions: route oral, 2.5 mg/kg
Candida albicans [2] = assay: In vivo evaluation of minimum inhibitory concentration against Candida albicans 406; type: functional
Procedure, shortened: (§1)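 Broth macrodilution MIC following NCCLS M27-P, in RPMI-1640 buffered with 0.165 M MOPS. Fluconazole was dissolved in water and other drugs in DMSO. C. parapsilosis ATCC 22019 served as the reference strain in every run. MIC was the lowest concentration giving turbidity at or below the 80% inhibition standard.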

Pichia kudriavzevii [3] = assay: In vitro evaluation of minimum inhibitory concentration against Candida krusei 70; type: functional
Procedure, shortened: (§2)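 Stocks are 800 μg/mL in 50% ethanol. Each plate gets 10 μL of inoculum at 10^5 cfu/mL. Incubation at 25 °C, 48 h for yeasts and 120 h for dermatophytes and molds. Organisms are ATCC strains or clinical isolates.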

Trichophyton rubrum = assay: In vitro evaluation of minimum inhibitory concentration against Trichophyton rubrum 90; type: functional; procedure, shortened: as §2
Trichophyton benhamiae = assay: In vitro evaluation of minimum inhibitory concentration against Trichophyton mentagrophytes 23; type: functional, Arthroderma benhamiae; procedure, shortened: as §2
Nannizzia gypsea = assay: In vitro evaluation of minimum inhibitory concentration against Microsporum gypseum 22; type: functional; procedure, shortened: as §2
Mus sp. [4] = assay: In vivo evaluation of % survival rate after peroral administration on 7th day at dose 2.5 mg/kg; type: functional; conditions: route oral, 2.5 mg/kg
Candida albicans [5] = assay: In vitro evaluation of minimum inhibitory concentration against Candida albicans 76; type: functional; procedure, shortened: as §2
Kluyveromyces marxianus [6] = assay: In vivo Evaluation of minimum inhibitory concentration against Candida pseudotropicalis 13; type: functional; procedure, shortened: as §2
Candida parapsilosis [7] = assay: In vitro evaluation of minimum inhibitory concentration against Candida parapsilosis 61; type: functional; procedure, shortened: as §2
Mus sp. [8] = assay: In vivo evaluation of % survival rate after peroral administration on 3rd day at dose 2.5 mg/kg; type: functional; conditions: route oral, 2.5 mg/kg
Microsporum canis = assay: In vitro evaluation of minimum inhibitory concentration against Microsporum canis 47; type: functional; procedure, shortened: as §2
Nakaseomyces glabratus [9] = assay: In vitro evaluation of minimum inhibitory concentration against Torulopsis glabrata 78; type: functional; procedure, shortened: as §2
Candida albicans [10] = assay: In vivo evaluation of minimum inhibitory concentration against Candida albicans 60; type: functional; procedure, shortened: as §1
[11] = system: Meyerozyma guilliermondii; assay: In vitro evaluation of minimum inhibitory concentration against Candida guilliermondii 26; type: functional; procedure, shortened: as §2
Mus sp. [12] = assay: In vivo evaluation of % survival rate after peroral administration on 9th day at dose 2.5 mg/kg; type: functional; conditions: route oral, 2.5 mg/kg
Aspergillus fumigatus = assay: In vitro evaluation of minimum inhibitory concentration against Aspergillus fumigatus 33; type: functional; procedure, shortened: as §2
Pichia kudriavzevii [13] = assay: Evaluation of In vitro antifungal activity against Candida krusei C64 by broth macro dilution method; type: functional
Procedure, shortened: (§3)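 Yeast MIC and MFC by broth macrodilution per NCCLS M27-P in RPMI-1640 buffered with 0.165 M MOPS. Fluconazole in sterile water, other drugs in DMSO. C. parapsilosis ATCC 22019 is the reference strain in each run. MIC is the lowest concentration with turbidity ≤ the 80% inhibition standard. For MFC, 0.04 mL from clear tubes is plated on Sabouraud agar; MFC is the lowest concentration giving ≤1 colony.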

Candida tropicalis [14] = assay: Evaluation of In vitro antifungal activity against Candida tropicalis 50 by broth macro dilution method; type: functional; procedure, shortened: as §3
Candida albicans [15] = assay: Evaluation of In vitro antifungal activity against Candida albicans 76 by broth macro dilution method; type: functional; procedure, shortened: as §3
Aspergillus flavus = assay: In vitro evaluation of minimum inhibitory concentration against Aspergillus flavus 19; type: functional; conditions: Aspergillus flavus; read-out: MIC; procedure, shortened: as §2
Nakaseomyces glabratus [16] = assay: Evaluation of In vitro antifungal activity against Torulopsis glabrata 78 by broth macro dilution method; type: functional; procedure, shortened: as §3
Candida albicans [17] = assay: Evaluation of In vitro antifungal activity against Candida albicans C56 by broth macro dilution method; type: functional; procedure, shortened: as §3
Candida parapsilosis [18] = assay: Evaluation of In vitro antifungal activity against Candida parapsilosis C74 by broth macro dilution method; type: functional; conditions: Lodderomyces parapsilosis; procedure, shortened: as §3
Candida albicans [19] = assay: […] Evaluation of minimum inhibitory concentration against Candida albicans 60; type: functional; procedure, shortened: as §2
[20] = system: Meyerozyma guilliermondii; assay: Evaluation of In vitro antifungal activity against Candida guilliermondii 26 by broth macro dilution method; type: functional; procedure, shortened: as §3
Candida parapsilosis [21] = assay: Evaluation of In vitro antifungal activity against Candida parapsilosis C292 by broth macro dilution method; type: functional; conditions: Lodderomyces parapsilosis; procedure, shortened: as §3
Candida albicans [22] = assay: Evaluation of In vitro antifungal activity against Candida albicans 2.01 by broth macro dilution method; type: functional; procedure, shortened: as §3
Candida parapsilosis [23] = assay: Evaluation of In vitro antifungal activity against Candida parapsilosis ATCC 141095 by broth macro dilution method; type: functional; conditions: Lodderomyces parapsilosis; procedure, shortened: as §3
Candida albicans [24] = assay: Evaluation of In vitro antifungal activity against Candida albicans 406 by broth macro dilution method; type: functional; procedure, shortened: as §3
Candida albicans [25] = assay: […] Evaluation of minimum inhibitory concentration against Candida albicans 406; type: functional; procedure, shortened: as §2
Rhodotorula mucilaginosa = assay: In vitro evaluation of minimum inhibitory concentration against Rhodotorula rubra 16; type: functional; conditions: Rhodotorula mucilaginosa; read-out: MIC; procedure, shortened: as §2
Pichia kudriavzevii [26] = assay: Evaluation of In vitro antifungal activity against Candida krusei 70 by broth macro dilution method; type: functional; procedure, shortened: as §3
Cryptococcus neoformans [27] = assay: Evaluation of In vitro antifungal activity against Cryptococcus neoformans 87 by broth macro dilution method; type: functional; procedure, shortened: as §3
Candida tropicalis [28] = assay: In vitro evaluation of minimum inhibitory concentration against Candida tropicalis 2.11; type: functional; conditions: Candida tropicalis; read-out: MIC; procedure, shortened: as §2
Kluyveromyces marxianus [29] = assay: In vitro evaluation of minimum inhibitory concentration against Candida pseudotropicalis 13; type: functional; conditions: Kluyveromyces marxianus; read-out: MIC; procedure, shortened: as §2
Candida parapsilosis [30] = assay: Evaluation of In vitro antifungal activity against Candida parapsilosis 2.07 by broth macro dilution method; type: functional; conditions: Lodderomyces parapsilosis; procedure, shortened: as §3
Candida parapsilosis [31] = assay: Evaluation of In vitro antifungal activity against Candida parapsilosis ATCC 22019 by broth macro dilution method; type: functional; conditions: Lodderomyces parapsilosis; procedure, shortened: as §3
Cryptococcus neoformans [32] = assay: Evaluation of In vitro antifungal activity against Cryptococcus neoformans 74 by broth macro dilution method; type: functional; procedure, shortened: as §3
Candida albicans [33] = assay: Evaluation of […] antifungal activity against Candida albicans 60 by broth macro dilution method; type: functional; procedure, shortened: as §3
Aspergillus niger = assay: In vitro evaluation of minimum inhibitory concentration against Aspergillus niger 18; type: functional; conditions: Aspergillus niger; read-out: MIC; procedure, shortened: as §2
Candida albicans [34] = assay: Evaluation of In vitro antifungal activity against Candida albicans 60 by broth macro dilution method
Candida albicans [35] = assay: Evaluation of In vitro antifungal activity against Candida albicans ATCC 10231 by broth macro dilution method; type: functional; procedure, shortened: as §3
Candida tropicalis [36] = assay: Evaluation of In vitro antifungal activity against Candida tropicalis 2.11 by broth macro dilution method; type: functional; procedure, shortened: as §3
Kluyveromyces marxianus [37] = assay: Evaluation of In vitro antifungal activity against yeasts by broth macro dilution method; type: functional; procedure, shortened: as §3
Candida albicans [38] = assay: Evaluation of In vitro antifungal activity against Candida albicans C52 by broth macro dilution method; type: functional; procedure, shortened: as §3
Kluyveromyces marxianus [39] = assay: Evaluation of In vitro antifungal activity against Candida pseudotropicalis ATCC 28838 by broth macro dilution method; type: functional; procedure, shortened: as §3
Candida albicans [40] = assay: Evaluation of In vitro antifungal activity against Candida albicans 31 by broth macro dilution method; type: functional; procedure, shortened: as §3

## C[C@H]1N(C(=O)c2ccc(C(F)(F)F)cc2)CCO[C@@]1(Cn1cncn1)c1ccc(F)cc1F (stereo in doubt; (+)-41)
Mus sp. [1]
  Survival: 0%
Candida albicans [2]
  MIC: >80 µg/mL
Pichia kudriavzevii [3]
  MIC: >80 µg/mL
Trichophyton rubrum
  MIC: 80 µg/mL (≈ 172 µM)
Trichophyton benhamiae
  MIC: >80 µg/mL
Nannizzia gypsea
  MIC: >80 µg/mL
Mus sp. [4]
  Survival: 0%
Candida albicans [5]
  MIC: >80 µg/mL
Kluyveromyces marxianus [6]
  MIC: 10 µg/mL (≈ 21.4 µM)
Candida parapsilosis [7]
  MIC: >80 µg/mL
Mus sp. [8]
  Survival: 10%
Microsporum canis
  MIC: >80 µg/mL
Nakaseomyces glabratus [9]
  MIC: >80 µg/mL
Candida albicans [10]
  MIC: >80 µg/mL
[11]
  MIC: >80 µg/mL
Mus sp. [12]
  Survival: 0%
Aspergillus fumigatus
  MIC: >80 µg/mL

## CC(=O)N1CCN(c2ccc(OC[C@H]3CO[C@](Cn4ccnc4)(c4ccc(Cl)cc4Cl)O3)cc2)CC1 [KETOCONAZOLE]
Pichia kudriavzevii [13]
  MFC: 8 µg/mL (≈ 15.1 µM)
  MIC: 2 µg/mL (≈ 3.76 µM)
Candida tropicalis [14]
  MFC: > 16 µg/mL
  MIC: 2 µg/mL (≈ 3.76 µM)
Candida albicans [15]
  MFC: > 16 µg/mL
  MIC: < 0.031 µg/mL
Pichia kudriavzevii [3]; Pichia kudriavzevii, read-out: MIC
  MIC: 1.25 µg/mL (≈ 2.35 µM)
Trichophyton rubrum; Trichophyton rubrum, read-out: MIC
  MIC: 1.25 µg/mL (≈ 2.35 µM)
Aspergillus flavus
  MIC: 2.5 µg/mL (≈ 4.7 µM)
Nakaseomyces glabratus [16]
  MFC: > 16 µg/mL
  MIC: 8 µg/mL (≈ 15.1 µM)
Candida albicans [17]
  MFC: > 16 µg/mL
  MIC: < 0.031 µg/mL
Trichophyton benhamiae; Trichophyton benhamiae, read-out: MIC
  MIC: 5 µg/mL (≈ 9.41 µM)
Candida parapsilosis [18]
  MFC: 0.25 µg/mL (≈ 0.47 µM)
  MIC: 0.063 µg/mL (≈ 0.119 µM)
Candida albicans [19]
  MIC: < 0.03 µg/mL
[20]
  MFC: 4 µg/mL (≈ 7.53 µM)
  MIC: 0.125 µg/mL (≈ 0.235 µM)
Candida parapsilosis [21]
  MFC: 16 µg/mL (≈ 30.1 µM)
  MIC: 0.125 µg/mL (≈ 0.235 µM)
Nannizzia gypsea; Nannizzia gypsea, read-out: MIC
  MIC: 0.63 µg/mL (≈ 1.19 µM)
Candida albicans [22]
  MFC: > 16 µg/mL
  MIC: 0.063 µg/mL (≈ 0.119 µM)
Candida parapsilosis [23]
  MFC: 16 µg/mL (≈ 30.1 µM)
  MIC: 0.5 µg/mL (≈ 0.941 µM)
Candida albicans [24]
  MFC: > 16 µg/mL
  MIC: 0.063 µg/mL (≈ 0.119 µM)
Candida albicans [25]
  MIC: < 0.03 µg/mL
Rhodotorula mucilaginosa
  MIC: 0.07 µg/mL (≈ 0.132 µM)
Pichia kudriavzevii [26]
  MFC: 4 µg/mL (≈ 7.53 µM)
  MIC: 2 µg/mL (≈ 3.76 µM)
Cryptococcus neoformans [27]
  MFC: 16 µg/mL (≈ 30.1 µM)
  MIC: 2 µg/mL (≈ 3.76 µM)
Candida tropicalis [28]
  MIC: 2.5 µg/mL (≈ 4.7 µM)
Kluyveromyces marxianus [29]
  MIC: 10 µg/mL (≈ 18.8 µM)
Candida albicans [5]; Candida albicans, read-out: MIC
  MIC: 0.15 µg/mL (≈ 0.282 µM)
Candida parapsilosis [30]
  MFC: > 16 µg/mL
  MIC: 0.063 µg/mL (≈ 0.119 µM)
Candida parapsilosis [31]
  MFC: 4 µg/mL (≈ 7.53 µM)
  MIC: 0.063 µg/mL (≈ 0.119 µM)
Candida parapsilosis [7]; Lodderomyces parapsilosis, read-out: MIC
  MIC: 0.07 µg/mL (≈ 0.132 µM)
Cryptococcus neoformans [32]
  MFC: 1 µg/mL (≈ 1.88 µM)
  MIC: < 0.031 µg/mL
Candida albicans [33]
  MIC: < 0.031 µg/mL
Aspergillus niger
  MIC: 40 µg/mL (≈ 75.3 µM)
Microsporum canis; Microsporum canis, read-out: MIC
  MIC: 2.5 µg/mL (≈ 4.7 µM)
Candida albicans [34]
  MFC: > 16 µg/mL
Nakaseomyces glabratus [9]; Nakaseomyces glabratus, read-out: MIC
  MIC: 1.25 µg/mL (≈ 2.35 µM)
Candida albicans [35]
  MFC: > 16 µg/mL
  MIC: 0.063 µg/mL (≈ 0.119 µM)
Candida tropicalis [36]
  MFC: 8 µg/mL (≈ 15.1 µM)
  MIC: 0.25 µg/mL (≈ 0.47 µM)
Kluyveromyces marxianus [37]
  MIC: 0.063 µg/mL (≈ 0.119 µM)
Candida albicans [38]
  MFC: > 16 µg/mL
  MIC: < 0.031 µg/mL
Kluyveromyces marxianus [39]
  MFC: > 16 µg/mL
[11]; Meyerozyma guilliermondii, read-out: MIC
  MIC: < 0.03 µg/mL
Candida albicans [40]
  MFC: > 16 µg/mL
  MIC: < 0.031 µg/mL
Aspergillus fumigatus; Aspergillus fumigatus, read-out: MIC
  MIC: 5 µg/mL (≈ 9.41 µM)
